Hits are enriched below; roughly 1.4% of the tested compounds scored in any of these assays.
cardiac RTF act = cardiac RTF calcium sensitization. P19429+P45379. activation, % at 7.2 µM. IANBD-labeled TnC RTF fluorescence at EC20 calcium; 0% EC20 calcium, 100% full calcium. 0.24% of 340,000 active. AID 493008;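 active = activation above the mean over all tested compounds plus 3 SD, cut at about 30% in these data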;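 also: rise in fluorescence read as greater calcium sensitivity of cardiac thin filaments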
CRFR2-BP ag = agonists of human CRF-binding protein/CRF-R2 receptor complex; HEK293 CRF-R2/CRF-BP, calcium dye fluorescence (FLIPR); percent of saturating CRF peptide response; activation, % at 13.2 µM; 0.46% of 350,000 active; AID 588473;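 active = activation of at least 50%, plus an integration ratio under a set limit after plate pattern correction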
Cardiac RTF inh = cardiac RTF calcium desensitization; P19429+P45379; IANBD-labeled cardiac RTF, Ca2+ fluorescence; inhibition, % at 7.15 µM; 0.12% of 340,000 active; AID 493244;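 active = inhibition above the mean inhibition of all tested compounds plus 3 SD, cut at about 17% in these data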;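 also: assay run at fixed EC70 calcium of 1.6 mM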
Tn6 DDE FP = inhibitors of Tn6 peptide binding to human fibrin DD(E). P02675. Fibrin DD(E) TRITC-Tn6 fluorescence polarization displacement. inhibition, % at 8.3 µM. 0.21% of 370,000 active. AID 720509;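 active = inhibition above a per-campaign cutoff: mean of compounds within control limits plus 3 SD, cut at about 15% in these data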
Target sequence (P02675 whole entry, looked up): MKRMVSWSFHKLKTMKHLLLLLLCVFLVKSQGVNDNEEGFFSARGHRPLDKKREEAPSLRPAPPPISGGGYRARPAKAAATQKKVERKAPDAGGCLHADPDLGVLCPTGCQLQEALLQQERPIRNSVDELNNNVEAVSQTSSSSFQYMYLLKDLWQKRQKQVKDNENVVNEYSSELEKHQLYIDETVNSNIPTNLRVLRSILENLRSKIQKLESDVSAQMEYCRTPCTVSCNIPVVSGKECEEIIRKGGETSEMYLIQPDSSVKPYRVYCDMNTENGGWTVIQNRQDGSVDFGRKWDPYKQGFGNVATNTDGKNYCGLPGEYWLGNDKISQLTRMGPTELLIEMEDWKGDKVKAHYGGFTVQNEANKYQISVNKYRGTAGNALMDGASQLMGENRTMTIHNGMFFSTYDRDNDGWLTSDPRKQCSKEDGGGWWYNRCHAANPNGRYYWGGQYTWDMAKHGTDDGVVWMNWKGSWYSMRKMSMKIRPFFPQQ
CRFR2-BP antag = CRF-BP/CRF-R2 complex antagonism. AID 588475. HEK293 CRF-R2/CRF-BP, CRF-induced calcium fluorescence. 0.59% of 350,000 active. inhibition, % at 11.8 µM;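 active = inhibition of the ligand-induced calcium signal above about 50% at the single tested concentration, limit read from the data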
DDE Tn7 FP inh = disrupts Tn7 cyclic peptide binding to fibrin D-Dimer-E complex; P02675; FP displacement of FITC-Tn7 peptide from fibrin DD(E); 0% = median of compound wells per plate; inhibition, % at 8.3 µM; 0.13% of 370,000 active;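 active = inhibition above the mean of compounds falling within the control limits plus 3 SD of them, cut at about 14% in these data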
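System: human fibrin DD(E); quantity: Fibrin-DD(E) at 2 µM final; also added: fluorescent Tn7 probe at 0.1 µM; compound dosing: single nominal test concentration of 8.3 µM per compound; schedule: 10 min preincubation, 3 h with tracer, room temperature; detection: fluorescence polarization of the labelled Tn7 tracer; repeats: one replicate per compound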
Tn7 DDE conf = confirmation of inhibitors of Tn7 binding to human fibrin DD(E). shares compounds with DDE Tn7 FP inh. FP displacement of TRITC-Tn7 peptide from DD(E); 0% set at plate's compound-well median. inhibition, % at 8.3 µM. 5% of 460 active;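 active = inhibition above the campaign cutoff, the mean of compounds within control limits plus 3 SD, cut at about 14% in these data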;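 also: displacers lower polarization since freed probe rises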
Tn7 DDE ctr = counter-screen hit for Tn7 peptide-fibrin DD(E) binding disruption; shares compounds with DDE Tn7 FP inh; TRITC-Tn7 probe displacement, fluorescence polarization; inhibition, % at 8.3 µM; 3% of 460 active;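 active = inhibition above the cutoff, the mean of compounds lying between the control bounds plus 3 SD of those compounds, cut at about 17% in these data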
Hits are given with their value.

Results for COc1cccc(NC(=O)COC(=O)c2ccc(S(=O)(=O)NCc3ccco3)cc2)c1 ?
cardiac RTF act: inactive; CRFR2-BP ag: inactive; Cardiac RTF inh: inactive; Tn6 DDE FP: inactive; CRFR2-BP antag: inactive; DDE Tn7 FP inh: 15; Tn7 DDE conf: inactive; Tn7 DDE ctr: inactive

Results for O=C(NC1CCCCN(Cc2cccc(Cl)c2)C1=O)c1cccc(C(F)(F)F)c1 (stereo not given) ?
Tn6 DDE FP: inactive; DDE Tn7 FP inh: inactive

What do the screens show for `COc1cccc(NC(=S)NCc2ccc3c(c2)cc(C)n3C)c1`?
cardiac RTF act: inactive; CRFR2-BP ag: inactive; Cardiac RTF inh: inactive; Tn6 DDE FP: inactive; CRFR2-BP antag: inactive; DDE Tn7 FP inh: inactive

How did NS(=O)(=O)c1ccc(CCNc2nn3c(-c4ccc(F)c(Cl)c4)cnc3s2)cc1 do in these assays?
Tn6 DDE FP: inactive; DDE Tn7 FP inh: 14; Tn7 DDE conf: inactive; Tn7 DDE ctr: inactive

How did COc1cc(C(=O)NCC(c2cccs2)N2CCOCC2)ccc1OCc1ccccc1 (stereo not given) do in these assays?
CRFR2-BP ag: inactive; Tn6 DDE FP: inactive; CRFR2-BP antag: inactive; DDE Tn7 FP inh: inactive

Results for Cc1cccc(NC(=O)C2CCN(S(=O)(=O)c3ccc4ccccc4c3)CC2)n1 ?
cardiac RTF act: inactive; CRFR2-BP ag: inactive; Cardiac RTF inh: inactive; Tn6 DDE FP: inactive; CRFR2-BP antag: inactive; DDE Tn7 FP inh: inactive

How did Nc1cc(N2CCCCC2)c([N+](=O)[O-])cc1Cl do in these assays?
cardiac RTF act: inactive; CRFR2-BP ag: inactive; Cardiac RTF inh: inactive; Tn6 DDE FP: inactive; CRFR2-BP antag: inactive; DDE Tn7 FP inh: 14; Tn7 DDE conf: inactive; Tn7 DDE ctr: inactive

How did COc1ccc(OC)c(S(=O)(=O)NC(=O)C2(C)CCN2C(=O)c2ccco2)c1 (stereo not given) do in these assays?
Tn6 DDE FP: inactive; DDE Tn7 FP inh: inactive

Results for COc1ccccc1-n1cnnc1SCC(=O)NC1CCCCC1 ?
cardiac RTF act: inactive; CRFR2-BP ag: inactive; Cardiac RTF inh: inactive; Tn6 DDE FP: inactive; CRFR2-BP antag: inactive; DDE Tn7 FP inh: inactive

Results for CC(C)(C)OC(=O)C(Oc1ccccc1[N+](=O)[O-])C(=O)OC(C)(C)C ?
Tn6 DDE FP: inactive; DDE Tn7 FP inh: 19; Tn7 DDE conf: inactive; Tn7 DDE ctr: inactive

How did CC1CCN(CC(O)COCCC23CC4CC(CC(C4)C2)C3)CC1 (stereo not given) do in these assays?
cardiac RTF act: inactive; CRFR2-BP ag: inactive; Cardiac RTF inh: inactive; Tn6 DDE FP: inactive; CRFR2-BP antag: inactive; DDE Tn7 FP inh: 15; Tn7 DDE conf: inactive; Tn7 DDE ctr: inactive

What do the screens show for `CC(C)N(C(=O)COC(=O)c1ccc([N+](=O)[O-])cc1)c1ccccc1`?
cardiac RTF act: inactive; CRFR2-BP ag: inactive; Cardiac RTF inh: inactive; Tn6 DDE FP: inactive; CRFR2-BP antag: inactive; DDE Tn7 FP inh: inactive

How did O=C(CSc1nnc(CNC(=O)c2ccco2)o1)Nc1cccc(Cl)c1 do in these assays?
cardiac RTF act: inactive; CRFR2-BP ag: inactive; Cardiac RTF inh: inactive; Tn6 DDE FP: inactive; CRFR2-BP antag: inactive; DDE Tn7 FP inh: 16; Tn7 DDE conf: inactive; Tn7 DDE ctr: inactive

What do the screens show for `COc1cccc(OC)c1C(=O)OCC(=O)NCCCc1ccccc1`?
cardiac RTF act: inactive; CRFR2-BP ag: inactive; Cardiac RTF inh: inactive; Tn6 DDE FP: inactive; CRFR2-BP antag: inactive; DDE Tn7 FP inh: 15; Tn7 DDE conf: inactive; Tn7 DDE ctr: inactive

How did O=c1c(-c2cc3ccccc3[nH]2)nc2ccccc2n1C(CCc1ccccc1)c1nc2ccccc2[nH]1 (stereo not given) do in these assays?
Tn6 DDE FP: inactive; DDE Tn7 FP inh: inactive

How did Cc1onc(C(=O)Nc2sc3c(c2C(N)=O)CCCC3)c1[N+](=O)[O-] do in these assays?
cardiac RTF act: inactive; CRFR2-BP ag: inactive; Cardiac RTF inh: inactive; Tn6 DDE FP: inactive; CRFR2-BP antag: inactive; DDE Tn7 FP inh: 16; Tn7 DDE conf: inactive; Tn7 DDE ctr: inactive

Results for O=C1[C@H](Cc2ccccc2)NCC=CC[C@H](c2ccco2)N1Cc1ccccc1 ?
cardiac RTF act: inactive; CRFR2-BP ag: inactive; Cardiac RTF inh: inactive; Tn6 DDE FP: inactive; CRFR2-BP antag: inactive; DDE Tn7 FP inh: 16; Tn7 DDE conf: inactive; Tn7 DDE ctr: inactive

What do the screens show for `CCCCCn1c(=O)[nH]c2cc(C(=O)NCCN3CCC(C)CC3)ccc2c1=O`?
cardiac RTF act: inactive; CRFR2-BP ag: inactive; Cardiac RTF inh: inactive; CRFR2-BP antag: inactive

What do the screens show for `CC(=O)c1ccc(Nc2nc(C(C)N)cs2)cc1` (stereo not given)?
Tn6 DDE FP: inactive; DDE Tn7 FP inh: inactive

How did COCCNC(=O)c1[nH]c(C(F)(F)F)nc1-c1ccccc1 do in these assays?
Tn6 DDE FP: inactive; DDE Tn7 FP inh: 15; Tn7 DDE conf: inactive; Tn7 DDE ctr: inactive

What do the screens show for `COc1ccc2cc(C#N)c(N3CCOCC3)nc2c1`?
cardiac RTF act: inactive; CRFR2-BP ag: inactive; Cardiac RTF inh: inactive; Tn6 DDE FP: inactive; CRFR2-BP antag: inactive; DDE Tn7 FP inh: inactive

Results for NCCNC(=O)c1c(O)c2cccc3c2n(c1=O)CCC3 ?
cardiac RTF act: inactive; CRFR2-BP ag: inactive; Cardiac RTF inh: inactive; Tn6 DDE FP: inactive; CRFR2-BP antag: inactive; DDE Tn7 FP inh: inactive

What do the screens show for `Cc1ccc2nc(-c3ccccc3)c(Cc3ccccc3C(F)(F)F)n2c1`?
Tn6 DDE FP: inactive; DDE Tn7 FP inh: 16; Tn7 DDE conf: inactive; Tn7 DDE ctr: inactive

Results for Cc1ccc(NC(=O)CS(=O)CC(=O)N(c2ccc(C)cc2)C(C)C(=O)NC2CCCCC2)cc1 (stereo not given) ?
cardiac RTF act: inactive; CRFR2-BP ag: inactive; Cardiac RTF inh: inactive; Tn6 DDE FP: inactive; CRFR2-BP antag: inactive; DDE Tn7 FP inh: 15; Tn7 DDE conf: inactive; Tn7 DDE ctr: inactive

What do the screens show for `COc1ccc([C@H]2CC(=O)C=C(c3ccc(Cl)c(F)c3)C2)cc1`?
cardiac RTF act: inactive; CRFR2-BP ag: inactive; Cardiac RTF inh: inactive; Tn6 DDE FP: inactive; CRFR2-BP antag: inactive; DDE Tn7 FP inh: 14; Tn7 DDE conf: inactive; Tn7 DDE ctr: inactive

Results for COc1cccc(C(NC(C)=O)c2nc(-c3ccc(F)cc3OC)cs2)c1 (stereo not given) ?
Tn6 DDE FP: inactive; DDE Tn7 FP inh: inactive

What do the screens show for `CSc1ccc(C=Nn2c(-c3cc(C)[nH]n3)n[nH]c2=S)cc1`?
Tn6 DDE FP: inactive; DDE Tn7 FP inh: inactive

How did Cc1ccnc(NS(=O)(=O)c2ccc(NC(=O)c3cccc(Cl)c3)cc2)n1 do in these assays?
CRFR2-BP ag: inactive; Tn6 DDE FP: inactive; CRFR2-BP antag: inactive; DDE Tn7 FP inh: inactive

Screening results: PubChem, several laboratories
